For series [1], the target named is T1, Lysosomal acid glucosylceramidase (Homo sapiens, UniProt P04062).
T1 sequence (P04062 whole entry): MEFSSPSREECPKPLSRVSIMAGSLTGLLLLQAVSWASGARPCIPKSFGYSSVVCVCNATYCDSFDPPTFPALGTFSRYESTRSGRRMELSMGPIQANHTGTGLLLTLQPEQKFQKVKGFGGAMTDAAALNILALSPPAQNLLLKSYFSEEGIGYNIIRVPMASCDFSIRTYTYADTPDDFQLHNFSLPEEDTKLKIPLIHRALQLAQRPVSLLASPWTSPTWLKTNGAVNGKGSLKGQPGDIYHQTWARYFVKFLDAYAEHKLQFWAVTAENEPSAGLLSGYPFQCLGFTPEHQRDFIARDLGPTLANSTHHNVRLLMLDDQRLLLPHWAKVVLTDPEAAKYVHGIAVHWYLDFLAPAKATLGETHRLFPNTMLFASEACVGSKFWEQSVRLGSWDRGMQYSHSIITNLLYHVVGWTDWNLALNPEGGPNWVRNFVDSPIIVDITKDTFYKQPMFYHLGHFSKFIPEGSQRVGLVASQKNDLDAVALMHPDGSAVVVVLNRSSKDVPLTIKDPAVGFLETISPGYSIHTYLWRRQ
In words: Inhibition of recombinant glucocerebrosidase in McIlvaine buffer at pH 5.2 after 10 mins by fluorometric analysis. In outline: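 Imiglucerase in McIlvaine buffer pH 5.2 containing 0.2% (w/v) sodium taurocholate and 0.1% (v/v) Triton X-100. Enzyme pre-incubated 30 min at 37 °C with inhibitor. Then 4 mM 4-methylumbelliferyl β-D-glucopyranoside (substrate solution), 10 min at 37 °C. Stop with 100 mM glycine/NaOH pH 10.6, fluorescence ex 355/em 460 nm. IC50 from % activity vs log[I], at least five concentrations.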

Series [2] concerns the target Oligo-1,6-glucosidase IMA1 (Saccharomyces cerevisiae S288c, UniProt P53051). The experiment in a line: Inhibition of yeast alpha-glucosidase.
Series [3] is described as follows: Cytotoxicity against human wild type fibroblasts at up to 300 uM after 24 hrs by MTT assay. Type of series: cell-based. The following applies: fibroblast. In general terms: Formazan colour is commonly taken as a measure of viable cells.
Series [4] deals with T2, Lysosomal acid glucosylceramidase (Homo sapiens) (UniProt P04062).
T2 sequence (whole entry): T1 sequence (P04062 whole entry)
The experiment in a line: Inhibition of glucocerebrosidase in human intact fibroblasts at 50 uM after 24 hrs by fluorometric analysis. The method, boiled down: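 Fibroblasts grown in MEM with 15% inactivated FCS, 37 °C, 5% CO2, passages 14–30. Plated in DMEM with aminocyclitol (50 μM final, from DMSO) for 24 h, washed with PBS. GCase assayed with 1 h incubation at 37 °C, stopped with 100 mM glycine-NaOH pH 10.6, fluorescence 355/460 nm. Untreated and treated cells in quadruplicate.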

Series [5] has as its target T1, Lysosomal acid glucosylceramidase. In words: Inhibition of recombinant glucocerebrosidase in McIlvaine buffer at pH 7.4 after 10 mins by fluorometric analysis.
For series [6] the target is unchanged. In words: Competitive inhibition of recombinant glucocerebrosidase.
For series [7], the target named is Alpha-galactosidase (Coffea arabica, UniProt Q42656). The experiment in a line: Inhibition of alpha-galactosidase from coffee beans.
Chain of Alpha-galactosidase (Q42656 whole entry): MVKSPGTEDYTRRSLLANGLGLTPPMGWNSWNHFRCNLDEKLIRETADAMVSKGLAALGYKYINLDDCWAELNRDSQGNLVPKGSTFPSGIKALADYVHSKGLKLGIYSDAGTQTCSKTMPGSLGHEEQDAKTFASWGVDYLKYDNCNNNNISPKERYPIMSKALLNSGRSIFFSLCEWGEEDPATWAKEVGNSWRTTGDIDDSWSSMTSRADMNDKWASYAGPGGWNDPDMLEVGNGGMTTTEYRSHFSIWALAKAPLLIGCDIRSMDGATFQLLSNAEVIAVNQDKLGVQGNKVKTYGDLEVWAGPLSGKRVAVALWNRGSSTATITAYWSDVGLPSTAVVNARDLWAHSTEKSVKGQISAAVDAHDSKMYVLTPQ
Series [8] concerns the target Probable alpha-glucosidase Os06g0675700 (Oryza sativa Japonica Group, UniProt Q653V7). In words: Inhibition of rice alpha-glucosidase.
Series [9] concerns the target T3, Beta-galactosidase (Bos taurus, UniProt Q58D55).
T3 sequence (Q58D55 whole entry): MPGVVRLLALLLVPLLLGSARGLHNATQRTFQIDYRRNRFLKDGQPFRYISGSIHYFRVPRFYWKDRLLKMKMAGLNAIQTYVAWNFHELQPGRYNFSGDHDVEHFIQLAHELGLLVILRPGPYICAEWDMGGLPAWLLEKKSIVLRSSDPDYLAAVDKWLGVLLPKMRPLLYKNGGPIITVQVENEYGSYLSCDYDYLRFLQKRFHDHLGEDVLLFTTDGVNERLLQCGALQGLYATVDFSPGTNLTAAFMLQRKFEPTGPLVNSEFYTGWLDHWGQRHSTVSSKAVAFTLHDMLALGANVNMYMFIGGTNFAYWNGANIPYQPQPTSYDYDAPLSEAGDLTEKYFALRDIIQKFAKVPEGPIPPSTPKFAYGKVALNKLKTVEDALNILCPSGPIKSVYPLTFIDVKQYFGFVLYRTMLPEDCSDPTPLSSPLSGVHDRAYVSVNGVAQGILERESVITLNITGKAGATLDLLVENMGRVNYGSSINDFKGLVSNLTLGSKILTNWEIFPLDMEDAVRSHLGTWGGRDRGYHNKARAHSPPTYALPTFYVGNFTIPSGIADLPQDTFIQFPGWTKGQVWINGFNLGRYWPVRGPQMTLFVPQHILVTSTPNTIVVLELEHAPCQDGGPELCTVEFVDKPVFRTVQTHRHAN
In words: Inhibition of bovine liver beta-galactosidase.

In series [10] the target is T4, Ceramide glucosyltransferase (Homo sapiens) (UniProt Q16739).
T4 sequence (whole entry): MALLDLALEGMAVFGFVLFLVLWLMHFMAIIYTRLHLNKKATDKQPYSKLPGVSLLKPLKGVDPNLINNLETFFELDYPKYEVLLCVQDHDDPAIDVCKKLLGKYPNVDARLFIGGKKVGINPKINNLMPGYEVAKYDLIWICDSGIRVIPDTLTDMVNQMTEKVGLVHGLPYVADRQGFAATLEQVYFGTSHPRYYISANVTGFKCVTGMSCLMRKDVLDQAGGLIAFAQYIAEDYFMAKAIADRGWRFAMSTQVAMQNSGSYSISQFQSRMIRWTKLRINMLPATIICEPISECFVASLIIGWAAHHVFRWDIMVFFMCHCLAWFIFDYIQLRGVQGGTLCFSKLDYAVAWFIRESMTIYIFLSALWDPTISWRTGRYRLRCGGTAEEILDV
The experiment in a line: Inhibition of glucosylceramide synthase in human A549 cells at 250 uM after 35 mins by fluorometric analysis. In kind it is cell-based.

The target in series [11] is T2, Lysosomal acid glucosylceramidase (Homo sapiens). In words: Enzyme stabilization ratio of recombinant glucocerebrosidase activity at 48 degC to at 37 degC at 100 uM after 60 mins.

A value given as a limit tells only on which side of the number the result lay.

Usually IC50 stands for the concentration that gives 50% inhibition. The term inhibition denotes the percentage by which the read-out fell short of the control. A low value points to little suppression. A word on the Ki: it is a measure of affinity in units of concentration, obtained from inhibition or displacement.

Chain of Oligo-1,6-glucosidase IMA1 (P53051 whole entry): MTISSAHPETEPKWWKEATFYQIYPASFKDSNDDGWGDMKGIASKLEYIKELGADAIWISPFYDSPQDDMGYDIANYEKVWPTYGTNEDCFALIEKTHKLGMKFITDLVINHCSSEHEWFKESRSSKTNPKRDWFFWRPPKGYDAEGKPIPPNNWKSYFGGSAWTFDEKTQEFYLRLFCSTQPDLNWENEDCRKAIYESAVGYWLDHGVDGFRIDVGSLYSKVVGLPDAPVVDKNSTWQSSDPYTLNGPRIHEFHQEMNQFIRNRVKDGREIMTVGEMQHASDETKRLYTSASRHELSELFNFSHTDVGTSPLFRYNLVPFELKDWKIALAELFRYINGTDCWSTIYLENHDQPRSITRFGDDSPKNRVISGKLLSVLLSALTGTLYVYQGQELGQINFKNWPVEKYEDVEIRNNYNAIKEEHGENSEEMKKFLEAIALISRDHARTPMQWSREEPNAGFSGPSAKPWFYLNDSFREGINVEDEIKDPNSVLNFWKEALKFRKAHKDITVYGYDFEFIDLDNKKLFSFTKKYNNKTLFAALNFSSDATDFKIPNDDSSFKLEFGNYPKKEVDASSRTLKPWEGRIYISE
Chain of Probable alpha-glucosidase Os06g0675700 (Q653V7 whole entry): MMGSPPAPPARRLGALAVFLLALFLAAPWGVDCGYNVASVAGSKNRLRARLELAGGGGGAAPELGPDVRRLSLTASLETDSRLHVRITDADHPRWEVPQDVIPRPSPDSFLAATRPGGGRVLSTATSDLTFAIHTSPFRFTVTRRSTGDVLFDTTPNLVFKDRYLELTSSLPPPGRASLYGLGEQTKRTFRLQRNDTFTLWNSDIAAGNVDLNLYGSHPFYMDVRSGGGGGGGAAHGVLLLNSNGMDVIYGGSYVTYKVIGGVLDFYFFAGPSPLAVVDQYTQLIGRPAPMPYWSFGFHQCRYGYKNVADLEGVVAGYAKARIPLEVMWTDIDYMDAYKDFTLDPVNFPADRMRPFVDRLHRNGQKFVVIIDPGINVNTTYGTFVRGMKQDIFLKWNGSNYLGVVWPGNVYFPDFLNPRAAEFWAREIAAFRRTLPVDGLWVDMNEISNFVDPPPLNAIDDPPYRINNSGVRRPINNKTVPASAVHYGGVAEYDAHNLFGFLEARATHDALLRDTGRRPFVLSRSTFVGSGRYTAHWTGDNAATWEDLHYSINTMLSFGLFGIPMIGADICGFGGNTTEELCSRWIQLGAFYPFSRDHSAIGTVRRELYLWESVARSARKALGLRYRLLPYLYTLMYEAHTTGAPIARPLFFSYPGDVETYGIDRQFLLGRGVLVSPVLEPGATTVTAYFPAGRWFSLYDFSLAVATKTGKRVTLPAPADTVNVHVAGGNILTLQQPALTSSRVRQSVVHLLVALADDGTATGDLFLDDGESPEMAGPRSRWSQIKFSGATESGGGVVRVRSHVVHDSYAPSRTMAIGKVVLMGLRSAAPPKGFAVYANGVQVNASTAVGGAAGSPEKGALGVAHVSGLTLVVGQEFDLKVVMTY

Consider `OCCCCCCCCCCn1cc(CN[C@H]2[C@H](O)[C@@H](O)[C@H](O)[C@@H](O)[C@@H]2O)nn1`, for which the IC50 in series [1] was 2.19 µM; in [2] it was more than 100 µM; in series [5], 1.3 µM; in series [7], more than 100 µM; in series [8], more than 100 µM; in [9], 43 µM. Besides, the Activity result in [3] is listed as “Non-toxic”. Also, the inhibition in series [4] and in series [10] was 28% throughout. In addition, the inhibition constant Ki in series [6] is 0.89 µM. In series [11], the Ratio was determined as 6.9.

Consider `O[C@@H]1[C@@H](O)[C@H](O)[C@@H](NCc2cn(CCCCCOCc3ccccc3)nn2)[C@H](O)[C@H]1O`, for which, in [1], the IC50 came to 10 µM.

`O[C@@H]1[C@@H](O)[C@H](O)[C@@H](NCc2cn(Cc3ccc(CN4CCCCC4)cc3)nn2)[C@H](O)[C@H]1O`: the IC50 in [1] came out at 30.9 µM.

As for `CCCCOCCCOCCCn1cc(CN[C@H]2[C@H](O)[C@@H](O)[C@H](O)[C@@H](O)[C@@H]2O)nn1`, in series [1], the IC50 amounted to 181 µM.

Consider `CSCCCn1cc(CN[C@H]2[C@H](O)[C@@H](O)[C@H](O)[C@@H](O)[C@@H]2O)nn1`, for which the concentration for half-maximal inhibition (IC50) in series [1] was found to be 44.5 µM.

For the compound `CCCCCCCCCCn1cc(CN[C@H]2[C@H](O)[C@@H](O)[C@H](O)[C@@H](O)[C@@H]2O)nn1`, the half-inhibitory concentration (IC50) in [1] was 0.15 µM; in [2], more than 100 µM; in series [7], more than 100 µM; in [8], more than 100 µM; in [9] it was more than 100 µM. The Activity entry in series [3] is reported as “Non-toxic”.

On to `CC(C)(CO)Cn1cc(CN[C@H]2[C@H](O)[C@@H](O)[C@H](O)[C@@H](O)[C@@H]2O)nn1`, for which, in series [1], the IC50 was 134 µM.

Consider `O[C@@H]1[C@@H](O)[C@H](O)[C@@H](NCc2cn(Cc3cc(OCc4ccccc4)cc(OCc4ccccc4)c3)nn2)[C@H](O)[C@H]1O`, for which the half-inhibitory concentration (IC50) in [1] was 0.05 µM; in series [2], more than 100 µM; in series [5] it was 0.06 µM; in [7], more than 100 µM; in series [8] it was more than 100 µM; in [9] it was more than 100 µM. Besides, in series [3], the Activity entry was “Non-toxic”. Moreover, the figures for the inhibition in series [4] and in series [10] were 93% and 9%, respectively. Besides, the Ki in series [6] came to 0.05 µM. Further, in series [11], the Ratio stood at 31.2.

Consider `CCCCCCCCCN1C[C@H](O)[C@@H](O)[C@H](O)[C@H]1CO`, for which the IC50 in series [2], in series [7], in [8] and in series [9] was more than 100 µM throughout. Moreover, the Activity entry in [3] is on record as “Non-toxic”.

With `O[C@@H]1[C@@H](O)[C@H](O)[C@@H](NCc2cn(CCCCC3CCCCC3)nn2)[C@H](O)[C@H]1O`, the half-maximal inhibitory concentration (IC50) in series [1] is 1.5 µM; in series [2], more than 100 µM; in series [5], 0.3 µM; in series [7], more than 100 µM; in [8], more than 100 µM; in series [9], more than 100 µM. For the same compound, the Activity result in series [3] is listed as “Non-toxic”. Further, the inhibition in series [4] is 30%; in series [10], 8%. Also, the Ki in series [6] was determined as 0.29 µM. Moreover, in series [11], the Ratio came to 7.5.

Turning to `CC(C)(C)OCCCOCCCn1cc(CN[C@H]2[C@H](O)[C@@H](O)[C@H](O)[C@@H](O)[C@@H]2O)nn1`, the concentration for half-maximal inhibition (IC50) in series [1] amounted to 325 µM.

As to `CCCCCCCCCCN[C@H]1[C@H](O)[C@@H](O)[C@H](O)[C@@H](O)[C@@H]1O`, the IC50 in [2], in [7], in series [8] and in series [9] was more than 100 µM each time. The Activity result in series [3] is listed as “Non-toxic”. For the same compound, in series [11], the Ratio turned out to be 4.9.

On to `O[C@@H]1[C@@H](O)[C@H](O)[C@@H](NCc2cn(Cc3cc4nsnc4cc3Cl)nn2)[C@H](O)[C@H]1O`, for which the IC50 in series [1] was 17.3 µM.

Consider `COCCCOCCCOCCCn1cc(CN[C@H]2[C@H](O)[C@@H](O)[C@H](O)[C@@H](O)[C@@H]2O)nn1`, for which the IC50 in series [1] turned out to be 453 µM.

Regarding `Cn1nnc2ccc(Cn3cc(CN[C@H]4[C@H](O)[C@@H](O)[C@H](O)[C@@H](O)[C@@H]4O)nn3)cc21`, in series [1], the IC50 worked out at 114 µM.

In the case of `OCCCCCCCn1cc(CN[C@H]2[C@H](O)[C@@H](O)[C@H](O)[C@@H](O)[C@@H]2O)nn1`, the IC50 in series [1] turned out to be 5.8 µM.

As for `CCCCc1ncc(Cn2cc(CN[C@H]3[C@H](O)[C@@H](O)[C@H](O)[C@@H](O)[C@@H]3O)nn2)[nH]1`, in series [1], the IC50 came to 237 µM.

As to `CN1CCN(Cc2cccc(Cn3cc(CN[C@H]4[C@H](O)[C@@H](O)[C@H](O)[C@@H](O)[C@@H]4O)nn3)c2)CC1`, in [1], the IC50 stood at 66.5 µM.

Turning to `O[C@@H]1[C@@H](O)[C@H](O)[C@@H](NCc2cn(CCCC3CCCCC3)nn2)[C@H](O)[C@H]1O`, the IC50 in series [1] is 4.32 µM.

In the case of `CCCCCCCCn1cc(CN[C@H]2[C@H](O)[C@@H](O)[C@H](O)[C@@H](O)[C@@H]2O)nn1`, the half-inhibitory concentration (IC50) in series [1] was 2.25 µM; in [2], more than 100 µM; in [7], more than 100 µM; in [8], more than 100 µM; in series [9] it was more than 100 µM. Further, the Activity result in series [3] is listed as “Non-toxic”.

For `COCCCOCCCn1cc(CN[C@H]2[C@H](O)[C@@H](O)[C@H](O)[C@@H](O)[C@@H]2O)nn1`, the IC50 in series [1] was 466 µM.

Take `O[C@@H]1[C@@H](O)[C@H](O)[C@@H](NCc2cn(CCCc3nc4ccc(C(F)(F)F)cc4[nH]3)nn2)[C@H](O)[C@H]1O`: in [1], the 50% inhibitory concentration (IC50) was 12.2 µM.

Take `CCCCCCCCCCCn1cc(CN[C@H]2[C@H](O)[C@@H](O)[C@H](O)[C@@H](O)[C@@H]2O)nn1`: the 50% inhibitory concentration (IC50) in [1] was 0.06 µM; in series [2], more than 100 µM; in series [5], 0.1 µM; in series [7], more than 100 µM; in [8] it was more than 100 µM; in [9], more than 100 µM. The Activity entry in series [3] is reported as “Non-toxic”. Moreover, the inhibition in [4] was determined as 97%; in [10], 29%. The Ki in series [6] was found to be 0.05 µM. Also, the Ratio in series [11] was 30.5.

For `O[C@@H]1[C@@H](O)[C@H](O)[C@@H](NCc2cn(Cc3cccc(I)c3)nn2)[C@H](O)[C@H]1O`, in series [1], the half-maximal inhibitory concentration (IC50) worked out at 10.3 µM.

Consider `O[C@@H]1[C@@H](O)[C@H](O)[C@@H](NCc2cn(C3CSCCCSC3)nn2)[C@H](O)[C@H]1O`, for which the 50% inhibitory concentration (IC50) in series [1] came to 35.9 µM.
